≈ marks a conversion by molar mass, not a printed value.
Tests used:
Acinetobacter baumannii [1] = assay: Antibacterial activity against carbapenem resistant Acinetobacter baumannii isolate PR-314 assessed as bacterial growth inhibition by microdilution method; type: functional
Procedure, shortened: (§1)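 Broth microdilution in Chelex-treated, iron-depleted cation-adjusted Mueller-Hinton broth, following the protocol used for siderophore-containing antibiotics; inoculum lowered to 6 × 10^4 cfu/mL; MIC read as growth inhibition, in μg/mL.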

Acinetobacter baumannii [2] = assay: Antibacterial activity against carbapenem resistant Acinetobacter baumannii isolate PR-319 assessed as bacterial growth inhibition by microdilution method; type: functional; procedure, shortened: as §1
Acinetobacter baumannii [3] = assay: Antibacterial activity against carbapenem resistant Acinetobacter baumannii isolate PR-325 assessed as bacterial growth inhibition by microdilution method; type: functional; procedure, shortened: as §1
Acinetobacter baumannii [4] = assay: Antibacterial activity against carbapenem resistant Acinetobacter baumannii isolate PR-326 assessed as bacterial growth inhibition by microdilution method; type: functional; procedure, shortened: as §1
Acinetobacter baumannii [5] = assay: Antibacterial activity against carbapenem susceptible Acinetobacter baumannii isolate PR-340 assessed as bacterial growth inhibition by microdilution method; type: functional
Procedure, shortened: (§2)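 Broth microdilution MIC in iron-depleted (Chelex resin-treated) cation-adjusted Mueller-Hinton broth, following the protocol used for siderophore-containing antibiotics. Inoculum was lowered to 6 × 10^4 cfu/mL.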

Acinetobacter baumannii [6] = assay: Antibacterial activity against carbapenem resistant Acinetobacter baumannii isolate PR-342 assessed as bacterial growth inhibition by microdilution method; type: functional; procedure, shortened: as §1
Acinetobacter baumannii [7] = assay: Antibacterial activity against carbapenem resistant Acinetobacter baumannii isolate PR-345 assessed as bacterial growth inhibition by microdilution method; type: functional; procedure, shortened: as §1
Acinetobacter baumannii [8] = assay: Antibacterial activity against carbapenem resistant Acinetobacter baumannii isolate PR-351 assessed as bacterial growth inhibition by microdilution method; type: functional; procedure, shortened: as §1
Acinetobacter baumannii [9] = assay: Antibacterial activity against carbapenem resistant Acinetobacter baumannii isolate PR-380 assessed as bacterial growth inhibition by microdilution method; type: functional; procedure, shortened: as §1
Acinetobacter baumannii [10] = assay: Antibacterial activity against carbapenem resistant Acinetobacter baumannii isolate PR-384 assessed as bacterial growth inhibition by microdilution method; type: functional; procedure, shortened: as §1
Acinetobacter baumannii [11] = assay: Antibacterial activity against carbapenem resistant Acinetobacter baumannii isolate PR-387 assessed as bacterial growth inhibition by microdilution method; type: functional; procedure, shortened: as §1
Acinetobacter baumannii [12] = assay: Antibacterial activity against carbapenem resistant Acinetobacter baumannii isolate PR-399 assessed as bacterial growth inhibition by microdilution method; type: functional; procedure, shortened: as §1
Acinetobacter baumannii [13] = assay: Antibacterial activity against carbapenem resistant Acinetobacter baumannii isolate PR-401 assessed as bacterial growth inhibition by microdilution method; type: functional; procedure, shortened: as §1
Acinetobacter baumannii [14] = assay: Antibacterial activity against carbapenem resistant Acinetobacter baumannii isolate PR-423 assessed as bacterial growth inhibition by microdilution method; type: functional; procedure, shortened: as §1
Acinetobacter baumannii [15] = assay: Antibacterial activity against carbapenem resistant Acinetobacter baumannii isolate PR-459 assessed as bacterial growth inhibition by microdilution method; type: functional; procedure, shortened: as §1
Acinetobacter baumannii [16] = assay: Antibacterial activity against carbapenem resistant Acinetobacter baumannii isolate PR-482 assessed as bacterial growth inhibition by microdilution method; type: functional; procedure, shortened: as §1
[17] = Antibacterial activity against carbapenem susceptible Acinetobacter nosocomialis isolate PR-362 assessed as bacterial growth inhibition by microdilution method; type: functional; procedure, shortened: as §2
[18] = Antibacterial activity against carbapenem susceptible Acinetobacter nosocomialis isolate PR-365 assessed as bacterial growth inhibition by microdilution method; type: functional; procedure, shortened: as §2
[19] = Antibacterial activity against carbapenem susceptible Acinetobacter nosocomialis isolate PR-412 assessed as bacterial growth inhibition by microdilution method; type: functional; procedure, shortened: as §2
[20] = Antibacterial activity against carbapenem susceptible Acinetobacter nosocomialis isolate PR-491 assessed as bacterial growth inhibition by microdilution method; type: functional; procedure, shortened: as §2
Acinetobacter baumannii [21] = assay: Antibacterial activity against carbapenem susceptible Acinetobacter baumannii isolate PR-434 assessed as bacterial growth inhibition by microdilution method; type: functional; procedure, shortened: as §2
Acinetobacter baumannii [22] = assay: Antibacterial activity against carbapenem susceptible Acinetobacter baumannii isolate PR-452 assessed as bacterial growth inhibition by microdilution method; type: functional; procedure, shortened: as §2
Acinetobacter baumannii [23] = assay: Antibacterial activity against carbapenem susceptible Acinetobacter baumannii isolate PR-464 assessed as bacterial growth inhibition by microdilution method; type: functional; procedure, shortened: as §2
Acinetobacter baumannii [24] = assay: Antibacterial activity against panel of 198 clinical isolates Acinetobacter baumannii assessed as inhibition of bacterial growth by microdilution method; type: functional
Acinetobacter baumannii [25] = assay: Antibacterial activity against 98 member subset of carbapenem resistant Acinetobacter baumannii assessed as assessed as inhibition of bacterial growth by microdilution method; type: functional; procedure, shortened: as §1
[26] = Inhibition of Acinetobacter sp. strain ATCC 27244 PBP3 expressed in Escherichia coli BL21 (DE3) assessed as reduction in fluorescence intensity using Bocillin-protein as fluorescent substrate by SDS PAGE analysis
Pseudomonas aeruginosa [27] = assay: Antibacterial activity against wild type Pseudomonas aeruginosa isolate PR-545 assessed as inhibition of bacterial growth by microdilution method; type: functional; procedure, shortened: as §2
Pseudomonas aeruginosa [28] = assay: Antibacterial activity against wild type Pseudomonas aeruginosa isolate PR-548 assessed as inhibition of bacterial growth by microdilution method; type: functional; procedure, shortened: as §2
Pseudomonas aeruginosa [29] = assay: Antibacterial activity against wild type Pseudomonas aeruginosa isolate PR-567 assessed as inhibition of bacterial growth by microdilution method; type: functional; procedure, shortened: as §2
Pseudomonas aeruginosa [30] = assay: Antibacterial activity against wild type Pseudomonas aeruginosa isolate PR-672 assessed as inhibition of bacterial growth by microdilution method; type: functional; procedure, shortened: as §2
Pseudomonas aeruginosa [31] = assay: Antibacterial activity against wild type Pseudomonas aeruginosa isolate PR-604 assessed as inhibition of bacterial growth by microdilution method; type: functional; procedure, shortened: as §2
Pseudomonas aeruginosa [32] = assay: Antibacterial activity against wild type Pseudomonas aeruginosa isolate PR-638 assessed as inhibition of bacterial growth by microdilution method; type: functional; procedure, shortened: as §2
Pseudomonas aeruginosa [33] = assay: Antibacterial activity against wild type Pseudomonas aeruginosa isolate PR-676 assessed as inhibition of bacterial growth by microdilution method; type: functional; procedure, shortened: as §2
Pseudomonas aeruginosa [34] = assay: Antibacterial activity against wild type Pseudomonas aeruginosa isolate PR-503 assessed as inhibition of bacterial growth by microdilution method; type: functional; procedure, shortened: as §2
Pseudomonas aeruginosa [35] = assay: Antibacterial activity against Pseudomonas aeruginosa isolate PR-564 leucine at 533 residue assessed as inhibition of bacterial growth by microdilution method; type: functional; procedure, shortened: as §1
Pseudomonas aeruginosa [36] = assay: Antibacterial activity against wild type Pseudomonas aeruginosa isolate PR-606 assessed as inhibition of bacterial growth by microdilution method; type: functional; procedure, shortened: as §2
Pseudomonas aeruginosa [37] = assay: Antibacterial activity against Pseudomonas aeruginosa isolate PR-627 leucine at 533 residue assessed as inhibition of bacterial growth by microdilution method; type: functional; procedure, shortened: as §1
Pseudomonas aeruginosa [38] = assay: Antibacterial activity against wild type Pseudomonas aeruginosa isolate PR-635 assessed as inhibition of bacterial growth by microdilution method; type: functional; procedure, shortened: as §2
Pseudomonas aeruginosa [39] = assay: Antibacterial activity against wild type Pseudomonas aeruginosa isolate PR-636 leucine at 533 residue assessed as inhibition of bacterial growth by microdilution method; type: functional; procedure, shortened: as §2
Pseudomonas aeruginosa [40] = assay: Antibacterial activity against wild type Pseudomonas aeruginosa isolate PR-651 leucine at 533 residue assessed as inhibition of bacterial growth by microdilution method; type: functional; procedure, shortened: as §2
Pseudomonas aeruginosa [41] = assay: Antibacterial activity against wild type Pseudomonas aeruginosa isolate PR-668 leucine at 533 residue assessed as inhibition of bacterial growth by microdilution method; type: functional; procedure, shortened: as §2
Pseudomonas aeruginosa [42] = assay: Antibacterial activity against wild type Pseudomonas aeruginosa isolate PR-673 leucine at 533 residue assessed as inhibition of bacterial growth by microdilution method; type: functional; procedure, shortened: as §2
Pseudomonas aeruginosa [43] = assay: Antibacterial activity against wild type Pseudomonas aeruginosa isolate PR-677 assessed as inhibition of bacterial growth by microdilution method; type: functional; procedure, shortened: as §2
Pseudomonas aeruginosa [44] = assay: Antibacterial activity against wild type Pseudomonas aeruginosa isolate PR-680 leucine at 533 residue assessed as inhibition of bacterial growth by microdilution method; type: functional; procedure, shortened: as §2
Pseudomonas aeruginosa [45] = assay: Antibacterial activity against wild type Pseudomonas aeruginosa isolate PR-688 leucine at 533 residue assessed as inhibition of bacterial growth by microdilution method; type: functional; procedure, shortened: as §2
Pseudomonas aeruginosa [46] = assay: Antibacterial activity against wild type Pseudomonas aeruginosa isolate PR-699 assessed as inhibition of bacterial growth by microdilution method; type: functional; procedure, shortened: as §2
Pseudomonas aeruginosa [47] = assay: Antibacterial activity against Pseudomonas aeruginosa AR-BANK#0229; type: functional; procedure, shortened: as §1

## CC1(C)[C@H](C(=O)O)N2C(=O)C[C@H]2S1(=O)=O [SULBACTAM]
Acinetobacter baumannii [1]
  MIC: 16 µg/mL
Acinetobacter baumannii [2]
  MIC: > 32 µg/mL
Acinetobacter baumannii [3]
  MIC: 32 µg/mL
Acinetobacter baumannii [4]
  MIC: 2 µg/mL
Acinetobacter baumannii [5]
  MIC: 4 µg/mL
Acinetobacter baumannii [6]
  MIC: > 32 µg/mL
Acinetobacter baumannii [7]
  MIC: 16 µg/mL
Acinetobacter baumannii [8]
  MIC: 16 µg/mL
Acinetobacter baumannii [9]
  MIC: 16 µg/mL
Acinetobacter baumannii [10]
  MIC: 16 µg/mL
Acinetobacter baumannii [11]
  MIC: 16 µg/mL
Acinetobacter baumannii [12]
  MIC: 16 µg/mL
Acinetobacter baumannii [13]
  MIC: 16 µg/mL
Acinetobacter baumannii [14]
  MIC: 16 µg/mL
Acinetobacter baumannii [15]
  MIC: 32 µg/mL
Acinetobacter baumannii [16]
  MIC: 32 µg/mL
[17]
  MIC: 1 µg/mL
[18]
  MIC: 1 µg/mL
[19]
  MIC: 2 µg/mL
[20]
  MIC: 2 µg/mL
Acinetobacter baumannii [21]
  MIC: 8 µg/mL
Acinetobacter baumannii [22]
  MIC: 1 µg/mL
Acinetobacter baumannii [23]
  MIC: 1 µg/mL

## C[C@@H](O)[C@H]1C(=O)N2C(C(=O)O)=C(S[C@@H]3CN[C@H](C(=O)N(C)C)C3)[C@H](C)[C@H]12 [MEROPENEM]
Acinetobacter baumannii [24]
  MIC50: 8 µg/mL (≈ 20.9 µM)
  MIC90: > 64 µg/mL
Acinetobacter baumannii [25]
  MIC90: > 64 µg/mL

## CC(C)(O/N=C(\C(=O)N[C@@H]1C(=O)N2C(C(=O)[O-])=C(C[n+]3ccccc3)CS[C@H]12)c1csc(N)n1)C(=O)O [CEFTAZIDIME]
Acinetobacter baumannii [24]
  MIC50: 64 µg/mL (≈ 117 µM)
  MIC90: > 64 µg/mL
Acinetobacter baumannii [25]
  MIC50: > 64 µg/mL
  MIC90: > 64 µg/mL

## C[C@H]1[C@H](NC(=O)/C(=N\OC(C)(C)C(=O)O)c2csc(N)n2)C(=O)N1S(=O)(=O)O [AZTREONAM]
Acinetobacter baumannii [25]
  MIC50: > 32 µg/mL
  MIC90: > 32 µg/mL

## C[C@@H](O)[C@H]1C(=O)N2C(C(=O)O)=C(S[C@@H]3CN[C@H](CNS(N)(=O)=O)C3)[C@H](C)[C@H]12 [DORIPENEM]
[26]
  IC50: 2300 nM

## CC(C)(O/N=C(\C(=O)N[C@H]1CN2CC(C(=O)NCCN3C(=O)c4cc(O)c(O)cc4C3=O)=C(C(=O)O)N2C1=O)c1csc(N)n1)C(=O)O (stereo in doubt)
Pseudomonas aeruginosa [27]
  MIC: ≤ 0.25 µg/mL
Pseudomonas aeruginosa [28]
  MIC: ≤ 0.25 µg/mL
Pseudomonas aeruginosa [29]
  MIC: ≤ 0.25 µg/mL
Pseudomonas aeruginosa [30]
  MIC: ≤ 0.25 µg/mL
Pseudomonas aeruginosa [31]
  MIC: ≤ 0.25 µg/mL
Pseudomonas aeruginosa [32]
  MIC: > 16 µg/mL
Pseudomonas aeruginosa [33]
  MIC: 16 µg/mL (≈ 23.3 µM)
Pseudomonas aeruginosa [34]
  MIC: 16 µg/mL (≈ 23.3 µM)
Pseudomonas aeruginosa [35]
  MIC: > 16 µg/mL
Pseudomonas aeruginosa [36]
  MIC: 16 µg/mL (≈ 23.3 µM)
Pseudomonas aeruginosa [37]
  MIC: > 16 µg/mL
Pseudomonas aeruginosa [38]
  MIC: 16 µg/mL (≈ 23.3 µM)
Pseudomonas aeruginosa [39]
  MIC: > 16 µg/mL
Pseudomonas aeruginosa [40]
  MIC: > 16 µg/mL
Pseudomonas aeruginosa [41]
  MIC: > 16 µg/mL
Pseudomonas aeruginosa [42]
  MIC: > 16 µg/mL
Pseudomonas aeruginosa [43]
  MIC: 16 µg/mL (≈ 23.3 µM)
Pseudomonas aeruginosa [44]
  MIC: > 16 µg/mL
Pseudomonas aeruginosa [45]
  MIC: > 16 µg/mL
Pseudomonas aeruginosa [46]
  MIC: > 16 µg/mL
Pseudomonas aeruginosa [47]
  MIC: 0.25 µg/mL (≈ 0.364 µM)

Reference: ChEMBL document CHEMBL4842318, “A γ-lactam siderophore antibiotic effective against multidrug-resistant Pseudomonas aeruginosa, Klebsiella pneumoniae, and Acinetobacter spp” (Eur J Med Chem, 2021)
